Screening results (PubChem)
Cl transport mod: KCC2 (human) Cl- transport modulation | Q9H2X9 | KCC2 cells, thallium flux FluoZin-2 fluorescence | B-score of Tl+ flux slope (higher = more flux/activation; lower = inhibition) at 10 µM | hit rate 2.2% among 190,000 | AID 1456;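 active means thallium flux slope and its plate-corrected score both differing from the plate sample mean at a set confidence after two filtering rounds, in either direction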;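 further: slope of fluorescence scaled to starting intensity during 10 to 20 s after thallium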
Target sequence (Q9H2X9 whole entry, looked up): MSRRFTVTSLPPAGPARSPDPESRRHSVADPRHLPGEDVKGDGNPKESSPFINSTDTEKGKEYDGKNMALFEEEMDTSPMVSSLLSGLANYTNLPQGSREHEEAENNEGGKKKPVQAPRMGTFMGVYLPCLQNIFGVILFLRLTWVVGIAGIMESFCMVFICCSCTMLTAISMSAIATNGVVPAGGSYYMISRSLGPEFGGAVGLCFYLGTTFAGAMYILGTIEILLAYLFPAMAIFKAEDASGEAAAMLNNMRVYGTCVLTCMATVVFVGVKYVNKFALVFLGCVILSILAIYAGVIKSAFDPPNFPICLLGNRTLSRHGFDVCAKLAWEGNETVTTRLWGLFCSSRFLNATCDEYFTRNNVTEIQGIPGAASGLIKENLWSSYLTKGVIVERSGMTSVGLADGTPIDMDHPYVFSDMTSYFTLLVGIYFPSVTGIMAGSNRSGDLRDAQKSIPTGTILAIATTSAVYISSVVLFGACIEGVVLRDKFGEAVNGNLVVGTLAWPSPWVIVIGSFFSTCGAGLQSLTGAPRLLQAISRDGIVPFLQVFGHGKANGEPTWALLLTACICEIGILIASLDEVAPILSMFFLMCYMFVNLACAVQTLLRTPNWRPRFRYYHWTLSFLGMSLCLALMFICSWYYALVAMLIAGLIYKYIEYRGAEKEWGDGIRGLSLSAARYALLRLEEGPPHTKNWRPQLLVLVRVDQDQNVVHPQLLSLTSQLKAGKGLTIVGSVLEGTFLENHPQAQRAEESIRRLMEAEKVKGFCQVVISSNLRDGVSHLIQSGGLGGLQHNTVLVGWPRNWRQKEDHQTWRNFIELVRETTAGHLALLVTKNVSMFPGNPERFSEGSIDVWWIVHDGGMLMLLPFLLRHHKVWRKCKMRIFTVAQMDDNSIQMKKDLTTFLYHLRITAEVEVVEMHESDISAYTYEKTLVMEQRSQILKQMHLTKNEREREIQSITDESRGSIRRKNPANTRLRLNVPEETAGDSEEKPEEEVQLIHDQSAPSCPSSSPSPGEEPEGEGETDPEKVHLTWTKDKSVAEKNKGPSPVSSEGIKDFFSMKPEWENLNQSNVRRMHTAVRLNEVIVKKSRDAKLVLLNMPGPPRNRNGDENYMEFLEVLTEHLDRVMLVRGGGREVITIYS
RAM inhibit: yeast RAM network inhibition. S. cerevisiae dse1pr::URA3 reporter, 5-FOA growth OD615, 2 d; analog-sensitive cbk1-as2 kinase mutant strain. inhibition, % at 50 µM. hit rate 1.8% among 190,000;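 active means inhibition above a set limit, 3 SD over mean compound inhibition, cut at about 8.4% in these data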;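 further: 0% = DMSO-only wells with no growth and 100% = 10 µM 1-NA-PP1 full growth; inhibition rescues growth on 5-FOA so higher OD means more RAM inhibition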
Yeast life ext: extends the lifespan of yeast | S. cerevisiae growth with nicotinamide, OD615; deaD strain in restrictive glucose medium | inhibition of the nicotinamide effect, % at 10 µM | hit rate 0.68% among 130,000;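 active means inhibition above a set limit, placed 3 SD over the median of all compounds, cut at about 26% in these data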;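 further: 0% = nicotinamide-treated wells and 100% = cells grown without nicotinamide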
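Buffer or medium: CSMM-D glucose medium, restrictive; test system: modified budding yeast, DeaD strain; compound: single dose 10 µM compound, 0.25% DMSO; schedule: culture preincubation 4 h, compound exposure 48 h, both 30 °C; detection: optical density (absorbance) at 615 nm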
WT yeast gro inh: growth inhibition of WT yeast, mitochondrial fusion screen | mitochondrial fusion phenotypic screen, WT strain | inhibition, % at 10 µM | hit rate 2.1% among 190,000 | AID 1362; in the data active means inhibition above about 58%; tested in S. cerevisiae
Yeast growth inh: reduces growth of yeast BB579 in restrictive medium; S. cerevisiae BB579 growth, OD615, 48 h; inhibition, % at 10 µM; hit rate 0.51% among 140,000;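 active means inhibition above a set limit, 3 SD over the mean compound inhibition, cut at about 44% in these data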
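Test system: Saccharomyces cerevisiae DeaD strain BB579, replicative lifespan model yeast | Buffer or medium: Restrictive CSMM-D medium | Doses: One dose, 10 µM compound with 0.25% DMSO | Incubation: 48 h exposure, 30 °C | Detection: Culture absorbance at 615 nm | Control set: Amphotericin B at 10 µg/mL as positive control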
Starred values were filed as active, the others as inactive. Only some compounds are listed: those with a hit (about 5.5% of all), similar ones and a draw of the others.

Results for O=C(O)c1ccc(NC(=S)NC(=O)c2ccc(-c3ccccc3)cc2)cc1 ?
Cl transport mod: -1.9; RAM inhibit: 1; WT yeast gro inh: -3

How did Cc1cc2c(cc1C)CSC(c1c(O)ccc3ccccc13)SC2 do in these assays?
Cl transport mod: -0.026; RAM inhibit: 2; Yeast life ext: -9; WT yeast gro inh: 97*; Yeast growth inh: 20

What do the screens show for `CC[n+]1c(/C=C2\C=C(C)CC(C)C2)sc2ccccc21` (configuration not stated)?
Cl transport mod: 0.15; RAM inhibit: 1; Yeast life ext: 27*; WT yeast gro inh: 19; Yeast growth inh: -28

Results for CN(C)C(=O)CCSc1nnc(-c2ccco2)o1 ?
Cl transport mod: 0.74; RAM inhibit: 1; WT yeast gro inh: -12

How did Cc1ccc(CSCCNC(=O)c2ccc(NS(C)(=O)=O)cc2)cc1 do in these assays?
Cl transport mod: -0.075; RAM inhibit: -1; WT yeast gro inh: 8

What do the screens show for `CN(C1CCCCC1)S(=O)(=O)c1ccc(NC(=S)NC(=O)c2cccs2)cc1`?
Cl transport mod: 17*; RAM inhibit: 3; Yeast life ext: -2; Yeast growth inh: -16

What do the screens show for `O=C(NCc1cccs1)c1cc(-c2ccccc2)nc2ccccc12`?
Cl transport mod: 0.65; RAM inhibit: 4; Yeast life ext: -5; WT yeast gro inh: -5; Yeast growth inh: -26

Results for Cc1ccc(S(=O)(=O)N/N=C/c2cccn2-c2ccc(Cl)cc2)cc1 ?
Cl transport mod: -1.2; RAM inhibit: 5; Yeast life ext: 3; WT yeast gro inh: -3; Yeast growth inh: -29

How did CCNC(=O)Nc1ccc(OC)cc1OC do in these assays?
Cl transport mod: 2.1; RAM inhibit: -1; WT yeast gro inh: 7

How did Cc1cccc(C(=O)NC(=S)NNC(=O)COc2ccc(Cl)cc2)c1 do in these assays?
Cl transport mod: 47*; RAM inhibit: 3; WT yeast gro inh: 64*

What do the screens show for `CN(C(=S)NC(=O)c1ccccc1Br)C1CCCCC1`?
Cl transport mod: 31*; RAM inhibit: 3; Yeast life ext: 16; WT yeast gro inh: 16; Yeast growth inh: -19

What do the screens show for `O=C(/C=C/c1ccc(Cl)cc1)NC(=S)NN1CCCCC1c1cccnc1` (configuration not stated)?
Cl transport mod: 6.2*; RAM inhibit: -1; Yeast life ext: -4; WT yeast gro inh: 66*; Yeast growth inh: -25

What do the screens show for `Cc1ccc2cc(CN(Cc3cccs3)C(=O)c3ccco3)c3nnnn3c2c1C`?
Cl transport mod: -0.19; RAM inhibit: 5; Yeast life ext: 11; WT yeast gro inh: 58*; Yeast growth inh: -35

What do the screens show for `CCCCNC(=O)C(c1ccc(OCC(=O)OC)c(C(=O)OC)c1)N(CCc1c[nH]c2ccccc12)C(=O)CCCCCN1C(=O)NC(c2ccc(-c3ccccc3)cc2)C(C(=O)OCc2ccccc2)=C1C` (configuration not stated)?
Cl transport mod: 0.6

What do the screens show for `Cc1nc(S(=O)(=O)Nc2ccccc2C(=O)NCC2CC2)cn1C`?
Cl transport mod: 0.33

What do the screens show for `O=C(Nc1ccc(Cl)cc1)c1csc(-c2ccccc2)n1`?
RAM inhibit: 9.7*; Yeast life ext: -15; WT yeast gro inh: 27; Yeast growth inh: -56

What do the screens show for `O=C(/C=C/c1ccc([N+](=O)[O-])cc1)c1cccs1`?
Cl transport mod: -0.1

How did Cc1cc(Nc2cccc(C(F)(F)F)c2)n2nc(C)nc2n1 do in these assays?
Cl transport mod: -0.38; RAM inhibit: 0; Yeast life ext: -10; WT yeast gro inh: 79*; Yeast growth inh: -40

How did Cc1ccc(NC(=O)C(OC(=O)c2ccccc2Cl)c2ccccc2)cc1Cl (configuration not stated) do in these assays?
Cl transport mod: 0.31; RAM inhibit: 8.9*; Yeast life ext: 6; WT yeast gro inh: 21; Yeast growth inh: -36

Results for COc1ccccc1/C=C1\SC(=S)N(CCC(=O)NC2=NCCS2)C1=O ?
Cl transport mod: 0.056; RAM inhibit: 5; Yeast life ext: 3; WT yeast gro inh: 3; Yeast growth inh: -16

How did CN(Cc1ccon1)Cc1cn(Cc2ccccc2)nc1-c1ccc2c(c1)OCO2 do in these assays?
Cl transport mod: -2.2; RAM inhibit: 0; WT yeast gro inh: 26

How did COc1ccc(/C=C/C(=O)Nc2cc(C)nn2-c2nc3ccccc3n2Cc2cccc([N+](=O)[O-])c2)cc1 do in these assays?
Cl transport mod: 0.93; RAM inhibit: 8.9*; Yeast life ext: 0; WT yeast gro inh: -10; Yeast growth inh: -30

Results for Cc1cc(=O)oc2cc(OC(=O)CCCCCN3C(=O)c4ccccc4C3=O)ccc12 ?
Cl transport mod: -1; RAM inhibit: 6; Yeast life ext: 32*; WT yeast gro inh: -3; Yeast growth inh: -50

How did COc1ccc(NC(=O)/C(C#N)=C/c2ccc(OCc3ccccc3F)cc2)cc1 do in these assays?
Cl transport mod: 0.55; RAM inhibit: 1; Yeast life ext: 3; WT yeast gro inh: 9; Yeast growth inh: -19

What do the screens show for `Cc1ccccc1NS(=O)(=O)c1ccc(NC(=O)CSCc2ccc(Br)cc2)cc1`?
RAM inhibit: 7; Yeast life ext: -7; WT yeast gro inh: 66*; Yeast growth inh: -4

What do the screens show for `CCCCc1ccc(NC(=S)Nc2ccc(Nc3ccc(OC)cc3)cc2)cc1`?
Cl transport mod: 0.45; RAM inhibit: 7; Yeast life ext: -5; WT yeast gro inh: 55; Yeast growth inh: 56*

What do the screens show for `C=CCNC(=S)N/N=C(\C)c1ccccn1`?
RAM inhibit: 0; Yeast life ext: -10; WT yeast gro inh: 35; Yeast growth inh: 93*

What do the screens show for `COc1ccc(/C=C\C(=O)NCc2ccc3[nH]c(C)cc3c2)cc1OC`?
Cl transport mod: 0; RAM inhibit: 10*; Yeast life ext: -1; WT yeast gro inh: -2; Yeast growth inh: -38

Results for O=C1/C(=C/c2cccnc2)CC/C1=C\c1cccnc1 ?
Cl transport mod: -0.17; RAM inhibit: 0; WT yeast gro inh: 3

What do the screens show for `Clc1ccc(CSc2nnc(-c3ccccn3)n2Cc2ccco2)c(Cl)c1`?
RAM inhibit: 1; Yeast life ext: 4; WT yeast gro inh: 60*; Yeast growth inh: -68

What do the screens show for `O=C(CCCC(=O)OCC(Cl)=C(Cl)Cl)Nc1ccccc1`?
Cl transport mod: -1; RAM inhibit: -1; Yeast life ext: -5; WT yeast gro inh: 10; Yeast growth inh: 9

How did O=C(NCc1ccco1)c1cc(C(=O)C2CCCCC2)c[nH]1 do in these assays?
Cl transport mod: -0.53; RAM inhibit: 3; Yeast life ext: 96*; WT yeast gro inh: 12; Yeast growth inh: -56

How did O=[N+]([O-])c1ccc(COc2cccc(CNc3ccc(F)cc3)c2)cc1 do in these assays?
Cl transport mod: -0.02; RAM inhibit: 9.9*; Yeast life ext: 0; WT yeast gro inh: 48; Yeast growth inh: -27

What do the screens show for `CCSc1cnn(-c2ccccc2)c(=O)c1SCC`?
Cl transport mod: 0.67; RAM inhibit: 1; Yeast life ext: -1; WT yeast gro inh: -18; Yeast growth inh: -11
